In ChEMBL document CHEMBL1142981, “Identification and synthesis of a novel selective partial PPARdelta agonist with full efficacy on lipid metabolism in vitro and in vivo” (J Med Chem, 2007):
pEC50: −log10 of the molar value. Activity calls are given as the source filed them. No cut-off for these calls is given here.

What was measured:
[1] = Clearance in Sprague-Dawley rat at 1.06 mg/kg, iv; format: ADME, organism-based; design: dose 1.06 mg/kg, route intravenous; details: in vivo
Outline: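 Male SD rats dosed once i.v. or p.o. (n = 8 per route), vehicle 5% ethanol, 10% HPCD, phosphate buffer pH 7.5-8.0. One animal sacrificed at each of 5, 15, 30, 60, 90, 120, 240 and 360 min; EDTA plasma analysed by high turbulence LC-MS/MS. Each data point represents one animal.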

[2] = tested on: L6; experiment: Effect on glucose oxidation in rat L6 cells; format: functional, cell-based
Outline: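 Differentiated rat L6 cells handled as for the fatty acid oxidation assay, with tritiated palmitate replaced by 10 µCi/mL [5-3H]-D-glucose; oxidation measured as 3H-H2O released into medium after TCA stop, collected by overnight equilibration at 50 °C and scintillation counting. FCCP served as positive control.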

[3] = biological target: T1, Peroxisome proliferator-activated receptor delta (Mus musculus) (UniProt P35396); experiment: (§1) Agonist activity at mouse PPAR delta expressed in HEK293 cells by PPAR-GAL4 transactivation assay; format: functional, cell-based
T1 sequence (whole entry): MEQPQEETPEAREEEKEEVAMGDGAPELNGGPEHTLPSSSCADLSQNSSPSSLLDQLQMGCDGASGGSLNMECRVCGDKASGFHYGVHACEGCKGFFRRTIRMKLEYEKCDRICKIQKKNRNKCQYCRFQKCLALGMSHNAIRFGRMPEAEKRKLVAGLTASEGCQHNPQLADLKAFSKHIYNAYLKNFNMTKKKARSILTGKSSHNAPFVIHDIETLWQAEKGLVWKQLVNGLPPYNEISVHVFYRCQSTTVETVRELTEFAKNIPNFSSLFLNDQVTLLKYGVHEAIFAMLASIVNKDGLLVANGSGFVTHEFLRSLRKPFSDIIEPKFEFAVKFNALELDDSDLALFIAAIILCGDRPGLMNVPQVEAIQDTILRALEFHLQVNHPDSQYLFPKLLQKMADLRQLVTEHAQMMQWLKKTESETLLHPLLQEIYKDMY

[4] = biological target: T2, Peroxisome proliferator-activated receptor delta (Mus musculus, UniProt P35396); experiment: as §1; format: functional, cell-based
T2 sequence (P35396 whole entry): T1 sequence (whole entry)

[5] = tested on: Mus musculus; experiment: Decrease in total cholesterol level in human ApoB100/CETP transgenic mouse at 5 mg/kg, po after 6 weeks relative to control; format: functional; design: scale not given: the % may be the effect or the level left
[6] = tested on: Mus musculus; experiment: Decrease in total cholesterol level in human ApoB100/CETP transgenic mouse at 10 mg/kg, po after 6 weeks relative to control; format: functional; design: scale not given: the % may be the effect or the level left
[7] = tested on: Mus musculus; experiment: Decrease in LDL level in human ApoB100/CETP transgenic mouse at 5 mg/kg, po after 6 weeks relative to control; format: functional; design: scale not given: the % may be the effect or the level left
[8] = tested on: L6; experiment: Effect on fatty acid oxidation in rat L6 cells; format: functional, cell-based
Outline: (§2)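 Rat L6 myoblasts differentiated 5 days in 2% serum, then treated 42 h with compound (refreshed at 24 h), followed by 6 h with 0.4 mM palmitate containing [9,10-3H]-palmitic acid on 2% fatty-acid-free BSA. Stopped with 10% TCA; released 3H-H2O collected by overnight equilibration at 50 °C and counted.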

[9] = tested on: L6; experiment: Effect on increase in fatty acid oxidation in rat L6 cells relative to GW-501516; format: functional; design: concentration or dose not given beside the values; outline: as §2
[10] = Oral bioavailability in Sprague-Dawley rat at 2.06 mg/kg; format: ADME, organism-based; details: in vivo
Outline: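 Male SD rats received a single p.o. or i.v. dose (n = 8 per route) in 5% ethanol, 10% HPCD and phosphate buffer, pH 7.5-8.0. At 5, 15, 30, 60, 90, 120, 240 and 360 min one rat was sacrificed per time point. EDTA plasma was assayed by high turbulence LC-MS/MS. Cmax and bioavailability were taken from oral dosing; volume of distribution is at steady state.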

[11] = tested on: Mus musculus; experiment: Decrease in LDL level in human ApoB100/CETP transgenic mouse at 20 mg/kg, po after 6 weeks relative to control; format: functional; design: scale not given: the % may be the effect or the level left
[12] = tested on: Mus musculus; experiment: Decrease in triglycerides level in human ApoB100/CETP transgenic mouse at 5 mg/kg, po after 6 weeks relative to control; format: functional; design: scale not given: the % may be the effect or the level left
[13] = tested on: Mus musculus; experiment: Decrease in triglycerides level in human ApoB100/CETP transgenic mouse at 10 mg/kg, po after 6 weeks relative to control; format: functional; design: scale not given: the % may be the effect or the level left
[14] = tested on: Mus musculus; experiment: Decrease in triglycerides level in human ApoB100/CETP transgenic mouse at 20 mg/kg, po after 6 weeks relative to control; format: functional; design: scale not given: the % may be the effect or the level left
[15] = tested on: Mus musculus; experiment: Increase in total ketone bodies level in human ApoB100/CETP transgenic mouse at 5 mg/kg, po after 6 weeks relative to control; format: functional
[16] = tested on: Mus musculus; experiment: Decrease in total ketone bodies level in human ApoB100/CETP transgenic mouse at 10 mg/kg, po after 6 weeks relative to control; format: functional; design: scale not given: the % may be the effect or the level left
[17] = tested on: Mus musculus; experiment: Decrease in total ketone bodies level in human ApoB100/CETP transgenic mouse at 20 mg/kg, po after 6 weeks relative to control; format: functional; design: scale not given: the % may be the effect or the level left
[18] = tested on: Mus musculus; experiment: Decrease in glucose level in human ApoB100/CETP transgenic mouse at 10 mg/kg, po after 6 weeks relative to control; format: functional; design: scale not given: the % may be the effect or the level left
[19] = tested on: Mus musculus; experiment: Decrease in glucose level in human ApoB100/CETP transgenic mouse at 20 mg/kg, po after 6 weeks relative to control; format: functional; design: scale not given: the % may be the effect or the level left
[20] = tested on: Mus musculus; experiment: Decrease in insulin level in human ApoB100/CETP transgenic mouse at 5 mg/kg, po after 6 weeks by ELISA relative to control; format: functional; design: scale not given: the % may be the effect or the level left
[21] = tested on: Mus musculus; experiment: Decrease in insulin level in human ApoB100/CETP transgenic mouse at 10 mg/kg, po after 6 weeks by ELISA relative to control; format: functional; design: scale not given: the % may be the effect or the level left
[22] = tested on: Mus musculus; experiment: Increase in insulin level in human ApoB100/CETP transgenic mouse at 20 mg/kg, po after 6 weeks by ELISA relative to control; format: functional
[23] = tested on: Mus musculus; experiment: Decrease in HbA1c level in human ApoB100/CETP transgenic mouse at 10 mg/kg, po after 6 weeks relative to control; format: functional; design: scale not given: the % may be the effect or the level left
[24] = tested on: Mus musculus; experiment: Decrease in HbA1c level in human ApoB100/CETP transgenic mouse at 20 mg/kg, po after 6 weeks relative to control; format: functional; design: scale not given: the % may be the effect or the level left
[25] = biological target: T3, Peroxisome proliferator-activated receptor delta (Homo sapiens, UniProt Q03181)
T3 sequence (Q03181 whole entry): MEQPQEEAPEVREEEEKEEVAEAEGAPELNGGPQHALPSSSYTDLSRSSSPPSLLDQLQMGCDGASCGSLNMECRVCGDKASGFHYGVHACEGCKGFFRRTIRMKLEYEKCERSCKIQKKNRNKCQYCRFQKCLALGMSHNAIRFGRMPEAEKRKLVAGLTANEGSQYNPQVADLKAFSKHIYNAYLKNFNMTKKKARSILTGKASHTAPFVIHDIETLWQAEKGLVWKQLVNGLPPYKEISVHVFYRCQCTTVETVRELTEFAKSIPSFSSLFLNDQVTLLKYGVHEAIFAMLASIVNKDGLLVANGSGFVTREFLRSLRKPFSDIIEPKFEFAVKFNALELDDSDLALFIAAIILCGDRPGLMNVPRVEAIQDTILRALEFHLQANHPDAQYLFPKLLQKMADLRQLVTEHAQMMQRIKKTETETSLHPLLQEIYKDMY

- clearance [1]: 11.9 mL/min/kg
- Activity [3]: 167%
- pEC50 [4]: 6.52
- bioavailability [10]: 46%
- pEC50 [25]: 7.28
SMILES: O=C(O)COc1ccc(SCC=C(c2ccc(Br)cc2)c2ccc(Br)cc2)cc1Cl
- Activity [2]: inactive
- Activity [5]: 19%
- Activity [6]: 14%
- Activity [7]: 7%
- pEC50 [8]: 7.52
- Activity [9]: 109%
- Activity [11]: 35%
- Activity [12]: 15%
- Activity [13]: 7%
- Activity [14]: 5%
- Activity [15]: 5%
- Activity [16]: 10%
- Activity [17]: 29%
- Activity [18]: 2%
- Activity [19]: 5%
- Activity [20]: 11%
- Activity [21]: 8%
- Activity [22]: 3%
- Activity [23]: 9%
- Activity [24]: 12%
